# Test results from ChEMBL document CHEMBL1671864, “First assessment in humans of the safety, tolerability, pharmacokinetics, and ex vivo pharmacodynamic antimalarial activity of the new artemisinin derivative artemisone” (Antimicrob Agents Chemother, 2008).
# How the values were obtained:
# Plasma [1] = test: Cmax in healthy human plasma assessed as metabolite BAY 78-1787 Cmax at 80 mg, po administered as single ascending doses during 10 hrs overnight fasting state; type: ADME, organism-based; set-up: dose 80 mg, route oral; details: in vivo
# Procedure, shortened: (§1)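 Healthy Caucasian male volunteers, single oral dose of 80 mg as four 20-mg immediate-release tablets, taken with 240 ml water after a 10-h overnight fast. Lithium-heparin venous blood was drawn predose and at 0.25–14 h, and plasma was stored frozen. Metabolites M1/M2/M3 were measured by LC/MS-MS (positive-ion MRM, deuterated internal standard). Noncompartmental analysis, AUC by log-linear trapezoidal rule extrapolated to infinity (Clast/kel), geometric means.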
# Plasma [2] = test: AUC (0 to infinity) in healthy human plasma assessed as metabolite BAY 78-1787 AUC (0 to infinity) at 80 mg, po administered as single ascending doses during 10 hrs overnight fasting state; type: ADME, organism-based; set-up: dose 80 mg, time infinity, route oral; details: in vivo; procedure, shortened: as §1
# Plasma [3] = test: Half-life in healthy human plasma assessed as metabolite BAY 78-1787 half-life at 80 mg, po administered as single ascending doses during 10 hrs overnight fasting state; type: ADME, organism-based; details: in vivo
# Procedure, shortened: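 Healthy Caucasian male volunteers, single oral dose with 240 ml water after a 10-h overnight fast. Heparinised venous blood was drawn predose and at 0.25–14 h. Plasma was stored frozen. Parent drug and metabolites M1–M3 were measured by LC/MS-MS (MRM, deuterated internal standard). Noncompartmental analysis gave Cmax observed, t1/2 = 0.693/kel (terminal regression) and MRT = AUMC/AUC. Values are geometric means.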
# Plasma [4] = test: Ratio of AUC (0 to infinity) for metabolite BAY 78-1787 to AUC (0 to infinity) for compound in healthy human plasma at 40 mg, po administered as single dose for 3 days measured after 1 day; type: ADME, organism-based; details: in vivo, 24 h
# Procedure, shortened: (§2)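 Healthy Caucasian men (8 active, 4 placebo per dose) dosed with tablets daily for 3 days after 10-h fast. Plasma sampled 0.25–14 h after first and last doses. Parent and metabolites M1–M3 measured by LC/MS-MS (200 µl plasma). Metabolic ratio is metabolite AUC0-∞ divided by parent AUC0-∞ (log-linear trapezoidal, extrapolated by last concentration/kel). First vs third dose compared by paired t test.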
# Plasma [5] = test: Ratio of AUC (0 to infinity) for metabolite BAY 78-1787 to AUC (0 to infinity) for compound in healthy human plasma at 40 mg, po administered as single dose for 3 days measured after 3 days; type: ADME, organism-based; details: in vivo, 72 h; procedure, shortened: as §2
# Plasma [6] = test: Ratio of AUC (0 to infinity) for metabolite BAY 78-1787 to AUC (0 to infinity) for compound in healthy human plasma at 80 mg, po administered as single dose for 3 days measured after 1 day; type: ADME, organism-based; details: in vivo, 24 h; procedure, shortened: as §2
# Plasma [7] = test: Ratio of AUC (0 to infinity) for metabolite BAY 78-1787 to AUC (0 to infinity) for compound in healthy human plasma at 80 mg, po administered as single dose for 3 days measured after 3 days; type: ADME, organism-based; details: in vivo, 72 h; procedure, shortened: as §2
# Plasmodium falciparum = test: Antimalarial activity against Plasmodium falciparum K1 in human plasma assessed as inhibition of hypoxanthine uptake by intraerythrocytic malaria parasites by hypoxanthine incorporation assay; type: functional, organism-based
# Procedure, shortened: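 K1 or TM90-C2A parasites were sorbitol-synchronized and cultured in RPMI 1640. Drug was diluted in drug-free human serum (0.04–40 ng/ml) or subject plasma was diluted twofold (8–8,192). Parasites were added at 2% hematocrit, 1% parasitemia (>95% rings), and [3H]hypoxanthine uptake was measured over 48 h. IC50 or ID50 came from concentration or dilution-response curves. Equivalent concentration = ID50 × IC50.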
# Plasma [8] = test: Cmax in healthy human plasma assessed as metabolite BAY 78-1787 Cmax at 40 mg, po administered as two 20 mg immediate release tablets daily for 3 days during 10 hrs overnight fasting state measured after 1 day; type: ADME, organism-based; set-up: dose 40 mg, route oral; details: in vivo, 24 h
# Procedure, shortened: (§3)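 Healthy Caucasian male volunteers took 40 mg (two 20-mg IR tablets) or 80 mg (four tablets) orally once daily for 3 days, with 240 ml water after a 10-h fast. Plasma was sampled predose to 14 h after the first and last doses. M1/M2/M3 were quantified by LC/MS-MS MRM against a D4-labelled internal standard. Cmax was read from observed data and AUC by log-linear trapezoidal rule, noncompartmental, geometric means.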
# Plasma [9] = test: Cmax in healthy human plasma assessed as metabolite BAY 78-1787 Cmax at 40 mg, po administered as two 20 mg immediate release tablets daily for 3 days during 10 hrs overnight fasting state measured after 3 day; type: ADME, organism-based; set-up: dose 40 mg, route oral; details: in vivo, 72 h; procedure, shortened: as §3
# Plasma [10] = test: AUC in healthy human plasma assessed as metabolite BAY 78-1787 AUC at 40 mg, po administered as two 20 mg immediate release tablets daily for 3 days during 10 hrs overnight fasting state measured after 1 day; type: ADME, organism-based; set-up: dose 40 mg, time < 10 hr, route oral; details: in vivo; procedure, shortened: as §3
# Plasma [11] = test: AUC in healthy human plasma assessed as metabolite BAY 78-1787 AUC at 40 mg, po administered as two 20 mg immediate release tablets daily for 3 days during 10 hrs overnight fasting state measured after 3 day; type: ADME, organism-based; set-up: time < 10 hr, dose 40 mg, route oral; details: in vivo; procedure, shortened: as §3
# Plasma [12] = test: Tmax in healthy human plasma assessed as metabolite BAY 78-1787 Tmax at 40 mg, po administered as two 20 mg immediate release tablets daily for 3 days during 10 hrs overnight fasting state measured after 1 day; type: ADME, organism-based; details: in vivo, 24 h
# Procedure, shortened: (§4)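 Healthy Caucasian men (8 active, 4 placebo per dose) dosed with tablets daily for 3 days after 10-h fast. Lithium-heparin plasma sampled predose and 0.25–14 h after day-1 and day-3 doses, stored frozen. Parent and M1–M3 quantified by LC/MS-MS in positive-ion MRM. Tmax taken directly from observed individual data.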
# Plasma [13] = test: Tmax in healthy human plasma assessed as metabolite BAY 78-1787 Tmax at 40 mg, po administered as two 20 mg immediate release tablets daily for 3 days during 10 hrs overnight fasting state measured after 3 day; type: ADME, organism-based; details: in vivo, 72 h; procedure, shortened: as §4
# Plasma [14] = test: Half life in healthy human plasma assessed as metabolite BAY 78-1787 Half life at 40 mg, po administered as two 20 mg immediate release tablets daily for 3 days during 10 hrs overnight fasting state measured after 1 day; type: ADME, organism-based; details: in vivo, 24 h
# Procedure, shortened: (§5)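 Healthy Caucasian males took tablets once daily for 3 days with 240 ml water after a 10-h fast. Heparinised blood was drawn predose and at 0.25–14 h after the first and last doses. Plasma parent drug and metabolites M1–M3 were measured by LC/MS-MS (MRM, deuterated internal standard). Noncompartmental analysis gave Cmax observed, t1/2 = 0.693/kel and MRT = AUMC/AUC. Values are geometric means.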
# Plasma [15] = test: Half life in healthy human plasma assessed as metabolite BAY 78-1787 Half life at 40 mg, po administered as two 20 mg immediate release tablets daily for 3 days during 10 hrs overnight fasting state measured after 3 day; type: ADME, organism-based; details: in vivo, 72 h; procedure, shortened: as §5
# Plasma [16] = test: Cmax in healthy human plasma assessed as metabolite BAY 78-1787 Cmax at 80 mg, po administered as four 20 mg immediate release tablets daily for 3 days during 10 hrs overnight fasting state measured after 1 day; type: ADME, organism-based; set-up: dose 80 mg, route oral; details: in vivo; procedure, shortened: as §3
# Plasma [17] = test: Cmax in healthy human plasma assessed as metabolite BAY 78-1787 Cmax at 80 mg, po administered as four 20 mg immediate release tablets daily for 3 days during 10 hrs overnight fasting state measured after 3 day; type: ADME, organism-based; set-up: dose 80 mg, route oral; details: in vivo, 72 h; procedure, shortened: as §3
# Plasma [18] = test: AUC in healthy human plasma assessed as metabolite BAY 78-1787 AUC at 80 mg, po administered as four 20 mg immediate release tablets daily for 3 days during 10 hrs overnight fasting state measured after 1 day; type: ADME, organism-based; set-up: dose 80 mg, time < 10 hr, route oral; details: in vivo; procedure, shortened: as §3
# Plasma [19] = test: AUC in healthy human plasma assessed as metabolite BAY 78-1787 AUC at 80 mg, po administered as four 20 mg immediate release tablets daily for 3 days during 10 hrs overnight fasting state measured after 3 day; type: ADME, organism-based; set-up: dose 80 mg, time < 10 hr, route oral; details: in vivo; procedure, shortened: as §3
# Plasma [20] = test: Tmax in healthy human plasma assessed as metabolite BAY 78-1787 Tmax at 80 mg, po administered as four 20 mg immediate release tablets daily for 3 days during 10 hrs overnight fasting state measured after 1 day; type: ADME, organism-based; details: in vivo, 24 h; procedure, shortened: as §4
# Plasma [21] = test: Tmax in healthy human plasma assessed as metabolite BAY 78-1787 Tmax at 80 mg, po administered as four 20 mg immediate release tablets daily for 3 days during 10 hrs overnight fasting state measured after 3 day; type: ADME, organism-based; details: in vivo, 72 h; procedure, shortened: as §4
# Plasma [22] = test: Half life in healthy human plasma assessed as metabolite BAY 78-1787 Half life at 80 mg, po administered as four 20 mg immediate release tablets daily for 3 days during 10 hrs overnight fasting state measured after 1 day; type: ADME, organism-based; details: in vivo, 24 h; procedure, shortened: as §5
# Plasma [23] = test: Half life in healthy human plasma assessed as metabolite BAY 78-1787 Half life at 80 mg, po administered as four 20 mg immediate release tablets daily for 3 days during 10 hrs overnight fasting state measured after 3 day; type: ADME, organism-based; details: in vivo, 72 h; procedure, shortened: as §5
structure (smiles),measurement,setting,value
C[C@H]1[C@H](N2C=CS(=O)(=O)CC2)O[C@@H]2O[C@]3(C)CC[C@H]4[C@H](C)CC[C@@H]1[C@@]24OO3,Cmax,Plasma [1],121.1 ng/mL
same,AUC,Plasma [2],315.4 ng·h/mL
same,t1/2,Plasma [3],2.78 h
same,Ratio,Plasma [4],0.63
same,Ratio,Plasma [5],0.62
same,Ratio,Plasma [6],0.89
same,Ratio,Plasma [7],0.79
same,IC50,Plasmodium falciparum,1.7 ng/mL
same,Cmax,Plasma [8],51.7 ng/mL
same,Cmax,Plasma [9],47.8 ng/mL
same,AUC,Plasma [10],112.6 ng·h/mL
same,AUC,Plasma [11],112.3 ng·h/mL
same,Tmax,Plasma [12],1.75 h
same,Tmax,Plasma [13],1.75 h
same,t1/2,Plasma [14],1.9 h
same,t1/2,Plasma [15],1.54 h
same,Cmax,Plasma [16],112.6 ng/mL
same,Cmax,Plasma [17],85.3 ng/mL
same,AUC,Plasma [18],296 ng·h/mL
same,AUC,Plasma [19],255.2 ng·h/mL
same,Tmax,Plasma [20],2 h
same,Tmax,Plasma [21],1.5 h
same,t1/2,Plasma [22],2.13 h
same,t1/2,Plasma [23],1.63 h
